In article PMC7870562 (Bioorganic chemistry, 2020):

Assays:
[1] = system: HaCaT; test: MTT cytotoxicity / cell viability assay, HaCaT keratinocytes; assay type: cell-based; settings: Homo sapiens, 48 h
Procedure, shortened: (§1)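 Cells in 5–10% FBS/DMEM were seeded at 5×10³ per well, refed at 24 h and grown to 70% confluence. They were treated for 48 h at 37°C, 5% CO2 with two-fold serial dilutions of test compound in DMSO (≤0.1%), […], in 8–10 repeats. After MTT, absorbance was read at 562 nm. Viability was expressed relative to DMSO controls and IC50 derived by nonlinear regression. Data are mean ± SD of ≥5 independent experiments in octuplicates.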

[2] = system: SK-Mel-28 cells; test: MTT cytotoxicity / cell viability assay, SK-Mel-28; assay type: cell-based, human; settings: for IC50: Homo sapiens, SK-MEL-28, 48 h; for selectivity index: IC50 melanocytes / IC50 SK-Mel-28
Procedure, shortened: as §1

[3] = system: A375 cells; test: MTT cytotoxicity / cell viability assay, A375; assay type: cell-based, human; settings: for IC50: Homo sapiens, A-375, 48 h; for selectivity index: IC50 melanocytes / IC50 A375
Procedure, shortened: as §1

[4] = system: A431 cells; test: MTT cytotoxicity / cell viability assay, A431; assay type: cell-based, human; settings: for IC50: Homo sapiens, A-431, 48 h; for selectivity index: IC50 HaCaT / IC50 A431
Procedure, shortened: as §1

[5] = system: UWBCC1 cells; test: MTT cytotoxicity / cell viability assay, UWBCC1; assay type: cell-based, human; settings: for IC50: Homo sapiens, 48 h; for selectivity index: IC50 HaCaT / IC50 UWBCC1
Procedure, shortened: as §1

[6] = system: Melanocyte; test: MTT cytotoxicity / cell viability assay, normal melanocytes; assay type: cell-based; settings: Homo sapiens, 48 h
Procedure, shortened: as §1

[7] = target: c-Kit (Homo sapiens, UniProt P10721); test: In vitro kinase activity assay; assay type: biochemical
c-Kit, sequence (P10721 26-976): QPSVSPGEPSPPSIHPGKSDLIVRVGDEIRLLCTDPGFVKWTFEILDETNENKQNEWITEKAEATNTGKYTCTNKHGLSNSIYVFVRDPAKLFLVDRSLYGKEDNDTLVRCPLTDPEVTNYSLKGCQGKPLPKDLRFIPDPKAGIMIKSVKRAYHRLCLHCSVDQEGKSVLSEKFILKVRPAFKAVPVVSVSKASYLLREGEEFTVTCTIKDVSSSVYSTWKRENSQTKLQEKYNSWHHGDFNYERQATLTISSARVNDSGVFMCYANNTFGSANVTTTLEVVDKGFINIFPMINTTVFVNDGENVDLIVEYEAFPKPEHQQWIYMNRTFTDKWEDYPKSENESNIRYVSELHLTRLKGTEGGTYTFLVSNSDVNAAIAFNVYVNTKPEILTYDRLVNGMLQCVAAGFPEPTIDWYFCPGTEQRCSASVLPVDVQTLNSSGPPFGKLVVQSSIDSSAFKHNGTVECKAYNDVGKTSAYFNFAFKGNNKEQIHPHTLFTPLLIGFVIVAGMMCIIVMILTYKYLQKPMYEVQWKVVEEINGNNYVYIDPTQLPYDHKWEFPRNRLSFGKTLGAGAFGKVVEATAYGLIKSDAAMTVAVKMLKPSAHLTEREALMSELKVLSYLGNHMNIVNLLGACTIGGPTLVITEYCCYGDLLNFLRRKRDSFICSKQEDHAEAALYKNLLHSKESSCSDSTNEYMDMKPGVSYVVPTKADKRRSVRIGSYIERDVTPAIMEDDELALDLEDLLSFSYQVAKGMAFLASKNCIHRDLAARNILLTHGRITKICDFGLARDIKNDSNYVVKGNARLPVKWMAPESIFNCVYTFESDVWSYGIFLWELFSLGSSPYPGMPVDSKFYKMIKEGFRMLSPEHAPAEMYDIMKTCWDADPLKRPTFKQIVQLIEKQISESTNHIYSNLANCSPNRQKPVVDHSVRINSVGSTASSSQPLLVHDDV
Procedure, shortened: (§2)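 Kinase profiling was run at Reaction Biology. IC50 values came from 10-dose mode, three-fold serial dilutions starting at 100 μM. Reference inhibitors were co-assayed at 1 and 10 μM.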

[8] = target: CDK2/Cyclin E (Homo sapiens, UniProt P24941); test: In vitro kinase activity assay; assay type: biochemical; settings: 10-dose, three-fold serial dilution from 100 μM
Procedure, shortened: as §2

[9] = target: CDK2/Cyclin A (Homo sapiens, UniProt P24941); test: In vitro kinase activity assay; assay type: biochemical; settings: 10-dose, three-fold serial dilution from 100 μM
Procedure, shortened: as §2

[10] = target: mTOR/FRAP1 (Homo sapiens, UniProt P42345); test: In vitro kinase activity assay; assay type: biochemical; settings: for IC50: mTOR/FRAP1 IC50, 10-dose, three-fold serial dilution from 100 μM
Procedure, shortened: as §2

[11] = system: A431 cells; test: DAPI staining of apoptotic nuclei, A431; assay type: cell-based, human
Procedure, shortened: (§3)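 Equal numbers of cells were seeded in T-25 flasks and exposed to test compound at different concentrations for 36 h. Cells were PBS-washed, stained with DAPI in PBS and imaged by fluorescence microscopy at 10x and 1.6×10x. Apoptotic nuclei were scored by morphology and expressed as percentage of cells.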

[12] = system: A375 cells; test: DAPI staining of apoptotic nuclei, A375; assay type: cell-based, human
Procedure, shortened: as §3

[13] = A431, treated 36 hours at ½IC50
[14] = A375, treated 36 hours at ½IC50

Row | SMILES | IC50 [1] [µM] | IC50 [2] [µM] | IC50 [3] [µM] | IC50 [4] [µM] | selectivity index [4] | selectivity index [2] | IC50 [5] [µM] | selectivity index [5] | selectivity index [3] | IC50 [6] [µM] | other results
1 | COc1cccc2c1C(=O)c1c(O)c3c(c(O)c1C2=O)C[C@@](O)(C(=O)CO)C[C@@H]3O[C@H]1C[C@H](N)[C@H](O)[C@H](C)O1 [Doxorubicin, reference compound] | 0.07 ± 0.01 | 0.23 ± 0.06 | 0.1 ± 0.01 | 0.37 ± 0.02 | 0.2 | – | – | – | – | – | –
2 | COc1cccc(-c2oc3ccccc3c(=O)c2O)c1 [F2, 3-Hydroxy-2-(3-methoxyphenyl)-4H-chromen-4-one] | – | – | 28 ± 2.3 | 21 ± 16 | – | – | – | – | – | – | –
3 | COc1cc(OC)c(-c2oc3ccccc3c(=O)c2O)cc1OC [F23, 3-Hydroxy-2-(2,4,5-trimethoxyphenyl)-4H-chromen-4-one] | 24 ± 1.4 | 19 ± 3 | 13 ± 3.1 | 12 ± 1.9 | 2.0 | 1.6 | 9.4 ± 1.4 | 2.6 | 1.7 | 22 ± 1 | –
4 | O=c1c(O)c(-c2ccc(OCc3ccccc3)cc2)oc2ccccc12 [F7, 2-(4-(Benzyloxy)phenyl)-3-hydroxy-4H-chromen-4-one] | – | – | 88 ± 35 | > 100 | – | – | – | – | – | – | –
5 | O=c1c(O)c(-c2ccc(C(F)(F)F)cc2C(F)(F)F)oc2ccccc12 [F5, 2-(2,4-Bis(trifluoromethyl)phenyl)-3-hydroxy-4H-chromen-4-one] | – | – | 95 ± 12 | > 100 | – | – | – | – | – | – | –
6 | COc1cccc(-c2oc3cc(Br)ccc3c(=O)c2O)c1 [F15, 7-Bromo-3-hydroxy-2-(3-methoxyphenyl)-4H-chromen-4-one] | – | – | > 100 | > 100 | – | – | – | – | – | – | –
7 | O=c1c(O)c(-c2ccc(O)c(O)c2)oc2cc(O)ccc12 [F0, 3´,4´,7-trihydroxyflavonol, reference compound] | 30 ± 1.1 | 29 ± 4 | 21 ± 1 | 26 ± 1 | 1.2 | 1.1 | 28 ± 0.2 | 1.1 | 1.6 | 33 ± 2.7 | IC50 [7]: 1.34 µM; IC50 [8]: 3.34 µM; IC50 [9]: 2.62 µM; IC50 [10]: 28.7 µM
8 | O=c1c(O)c(-c2ccccc2)oc2ccccc12 [F1, 3-Hydroxy-2-phenyl-4H-chromen-4-one] | 38 ± 0.02 | 21 ± 1 | 14 ± 0.8 | 15 ± 0.04 | 2.5 | 1.2 | 12 ± 0.8 | 3.2 | 1.9 | 27 ± 0.9 | –
9 | COc1cc(-c2oc3ccc(F)cc3c(=O)c2O)cc(OC)c1OC [F22, 6-Fluoro-3-hydroxy-2-(3,4,5-trimethoxyphenyl)-4H-chromen-4-one] | 23 ± 1.9 | – | 15 ± 1.9 | 13 ± 2.6 | 1.8 | – | 11 ± 2 | 2.1 | 1.6 | 24 ± 1.6 | –
10 | Cc1ccc2c(=O)c(O)c(-c3ccc(C(C)(C)C)cc3)oc2c1 [F11, 2-(4-(Tert-butyl)phenyl)-3-hydroxy-7-methyl-4H-chromen-4-one] | 25 ± 0.78 | 18 ± 2 | 11 ± 2 | 4.7 ± 0.9 | 4.7 | 1.4 | 9.7 ± 0.6 | 2.3 | 2.4 | 26 ± 1.1 | IC50 [9]: 32.5 µM; inhibition of mTOR kinase activity (in words) [10]: did not substantively inhibit
11 | O=c1c(O)c(-c2cc(C(F)(F)F)cc(C(F)(F)F)c2)oc2ccccc12 [F6, 2-(3,5-Bis(trifluoromethyl)phenyl)-3-hydroxy-4H-chromen-4-one] | 31 ± 1.9 | 27 ± 4.1 | 7 ± 0.32 | 8.6 ± 0.5 | 3.6 | – | 6.6 ± 0.79 | 4.7 | 3.7 | 26 ± 1.3 | IC50 [7]: > 100 µM; IC50 [9]: > 100 µM
12 | COc1ccc2c(=O)c(O)c(-c3ccc(Br)cc3)oc2c1 [F12, 2-(4-Bromophenyl)-3-hydroxy-7-methoxy-4H-chromen-4-one] | – | – | > 100 | > 100 | – | – | – | – | – | – | –
13 | COc1ccc2c(=O)c(O)c(-c3ccc(C(C)(C)C)cc3)oc2c1 [F13, 2-(4-(Tert-butyl)phenyl)-3-hydroxy-7-methoxy-4H-chromen-4-one] | – | – | 28 ± 24 | > 100 | – | – | – | – | – | – | –
14 | Cc1cc2oc(-c3ccc(OCc4ccccc4)cc3)c(O)c(=O)c2cc1Cl [F19, 2-(4-(Benzyloxy)phenyl)-6-chloro-3-hydroxy-7-methyl-4H-chromen-4-one] | 28 ± 0.31 | 19 ± 3 | 13 ± 2.6 | 1.5 ± 0.3 | 19 | 1.2 | 1.1 ± 0.4 | 25 | 1.7 | 27 ± 1 | IC50 [7]: 0.33 µM; DAPI (+) apoptotic cells ([11]; A431, treated 36 hours at IC50): 14.2%; DAPI (+) apoptotic cells [11, 13]: 6.71%; IC50 [9]: 12.7 µM; DAPI (+) apoptotic cells ([12]; A375, treated 36 hours at IC50): 13.3%; DAPI (+) apoptotic cells [12, 14]: 5.6%; IC50 [10]: 1.64 µM
15 | COc1ccc(-c2oc3ccc(Br)cc3c(=O)c2O)cc1OC [F16, 6-Bromo-2-(3,4-dimethoxyphenyl)-3-hydroxy-4H-chromen-4-one] | – | – | 79.5 ± 9 | > 100 | – | – | 40 ± 0.89 | – | – | – | –
16 | COc1ccc(-c2oc3cc(C)ccc3c(=O)c2O)c(Br)c1OC [F10, 2-(2-Bromo-3,4-dimethoxyphenyl)-3-hydroxy-7-methyl-4H-chromen-4-one] | – | – | 31 ± 13 | 36 ± 0.1 | – | – | 11 ± 5 | – | – | – | –
17 | O=c1c(O)c(-c2ccc(SC(F)(F)F)cc2)oc2ccccc12 [F3, 3-Hydroxy-2-(4-((trifluoromethyl)thio)phenyl)-4H-chromen-4-one] | 27 ± 0.7 | 5.2 ± 1.7 | 14 ± 0.2 | 9.7 ± 2.3 | 2.8 | 6.0 | – | – | 2.2 | 31 ± 0.74 | –
18 | Cc1cc2oc(-c3ccc(C(C)(C)C)cc3)c(O)c(=O)c2cc1Cl [F18, 2-(4-(Tert-butyl)phenyl)-6-chloro-3-hydroxy-7-methyl-4H-chromen-4-one] | – | – | > 100 | 24 ± 5.6 | – | – | – | – | – | – | –
19 | O=c1c(O)c(-c2ccc(Br)cc2Cl)oc2ccccc12 [F4, 2-(4-Bromo-2-chlorophenyl)-3-hydroxy-4H-chromen-4-one] | – | – | > 100 | 61 ± 30 | – | – | – | – | – | – | –
20 | COc1cc(OC)c(-c2oc3cc(Cl)ccc3c(=O)c2O)cc1OC [F24, 7-Chloro-3-hydroxy-2-(2,4,5-trimethoxyphenyl)-4H-chromen-4-one] | – | – | > 100 | > 100 | – | – | – | – | – | – | –
21 | CCOc1ccc(-c2oc3cc(Cl)ccc3c(=O)c2O)cc1F [F21, 7-Chloro-2-(4-ethoxy-3-fluorophenyl)-3-hydroxy-4H-chromen-4-one] | 26 ± 0.4 | 12 ± 3 | 8.6 ± 0.4 | 8.2 ± 0.2 | 3.2 | 2.3 | – | – | 3.2 | 27 ± 0.1 | IC50 [7]: 0.26 µM; DAPI (+) apoptotic cells ([11]; A431, treated 36 hours at IC50): 14.4%; DAPI (+) apoptotic cells [11, 13]: 8.8%; IC50 [9]: 30.1 µM; DAPI (+) apoptotic cells [12, 14]: 5.4%; inhibition of mTOR kinase activity (in words) [10]: did not substantively inhibit
